Here are results for nine compounds from ChEMBL document CHEMBL1799921, “3-(1,3,4-Thiadiazole-2-yl)quinoline derivatives: synthesis, characterization and anti-microbial activity” (Eur J Med Chem, 2011).

In brackets after ≈: the same amount, converted by molar mass.

In experiment [1] the test system is Salmonella typhimurium. Nature of the experiment: Antibacterial activity against Salmonella Typhimurium measured at MIC after 18 hrs by halo zone test. The class given is functional, Salmonella enterica subsp. enterica serovar Typhimurium. In short, it runs like this:
(§1)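 Disk diffusion. Strains subcultured 18 h at 37 °C in BHI, then suspended in saline by McFarland to about 10⁵ CFU/mL. Suspension mixed 1:1 with antibiotic agar at 40 °C and plated. 6.0 mm paper disks loaded with dilutions from a DMSO stock (1 mg per 100 of DMSO). Incubated 18 h at 36 °C. Inhibition zone (mm) measured at the MIC. Amoxicillin and DMSO disks as controls.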

In experiment [2] the test system is Escherichia coli. Nature of the experiment: Antibacterial activity against Escherichia coli measured at MIC after 18 hrs by halo zone test. Format: functional. In short, it runs like this: as §1
Experiment [3] concerns Escherichia coli. Nature of the experiment: Antibacterial activity against Escherichia coli after 18 hrs by macro-dilution test. Format: functional. In short, it runs like this: (§2)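 Tube macro-dilution. Compounds in DMSO serially diluted to final […]. 24 h old inoculum added to each tube. Standard inoculum […]. Incubated 18 h at 37 °C. MIC is the lowest concentration with no visible growth, read visually. DMSO negative and amoxicillin positive controls.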

Experiment [4] concerns Staphylococcus aureus. Put plainly: Antibacterial activity against Staphylococcus aureus after 18 hrs by macro-dilution test. The class given is functional. In short, it runs like this: as §2
Experiment [5] has as its system Staphylococcus aureus. Nature of the experiment: Antibacterial activity against Staphylococcus aureus measured at MIC after 18 hrs by halo zone test. The class given is functional. Summed up:
as §1

The subject of experiment [6] is Streptococcus pyogenes. Nature of the experiment: Antibacterial activity against Streptococcus pyogenes measured at MIC after 18 hrs by halo zone test. Format: functional. In short, it runs like this: as §1
Experiment [7] concerns Streptococcus pyogenes. Put plainly: Antibacterial activity against Streptococcus pyogenes after 18 hrs by macro-dilution test. The class given is functional. In short, it runs like this:
as §2

Experiment [8] concerns Salmonella typhimurium. Nature of the experiment: Antibacterial activity against Salmonella Typhimurium after 18 hrs by macro-dilution test. Format: functional, Salmonella enterica subsp. enterica serovar Typhimurium. Particulars: Salmonella enterica. In short, it runs like this: as §2

As a reminder, the MIC is the lowest concentration found to suppress growth. The low end stands for inhibition by little substance, the high end for a need for much substance. Regarding `S=C(N/N=C/c1cc2cccc(Cl)c2nc1Cl)NC1CCCC1`, the “inhibition zone (IZ)” value in the experiment on Salmonella typhimurium [1] was found to be 15.17 mm; with Escherichia coli [2], 17.18 mm; with Staphylococcus aureus [5], 17.68 mm; with Streptococcus pyogenes [6] it was 13.15 mm. Besides, the MIC was 256 µg/mL (≈ 697 µM) with Escherichia coli [3], 128 µg/mL (≈ 348 µM) against Staphylococcus aureus [4], 256 µg/mL (≈ 697 µM) in the experiment with Streptococcus pyogenes [7] and 128 µg/mL (≈ 348 µM) in the experiment with Salmonella typhimurium [8].
For the compound `CC(=O)N(C1=NN(C(C)=O)C(c2cc3cccc(C)c3nc2Cl)S1)c1ccc([N+](=O)[O-])cc1` (configuration not stated), the “inhibition zone (IZ)” value is 19.16 mm in the experiment on Salmonella typhimurium [1], 13.03 mm in the experiment with Escherichia coli [2], 16.54 mm with Staphylococcus aureus [5] and 15.27 mm with Streptococcus pyogenes [6]. The minimal inhibitory concentration (MIC) with Escherichia coli [3], in the experiment on Staphylococcus aureus [4], against Streptococcus pyogenes [7] and against Salmonella typhimurium [8] was 64 µg/mL (≈ 132 µM) in each case.
As to `Cc1ccc(NC(=S)N/N=C/c2cc3ccccc3nc2Cl)cc1`, the “inhibition zone (IZ)” value in the experiment on Salmonella typhimurium [1] came out at 18.02 mm; with Escherichia coli [2], 16.65 mm; in the experiment with Staphylococcus aureus [5], 17.93 mm; in the experiment with Streptococcus pyogenes [6] it was 17.43 mm. Besides, the minimum inhibitory concentration (MIC) came out at 64 µg/mL (≈ 180 µM) in the experiment on Escherichia coli [3], 32 µg/mL (≈ 90.2 µM) with Staphylococcus aureus [4], 32 µg/mL (≈ 90.2 µM) against Streptococcus pyogenes [7] and 64 µg/mL (≈ 180 µM) in the experiment with Salmonella typhimurium [8].
On to `CC(=O)N1N=C(N(C(C)=O)C2CCCC2)SC1c1cc2cccc(C)c2nc1Cl` (configuration not stated), for which the “inhibition zone (IZ)” value was determined as 15.13 mm with Salmonella typhimurium [1], 16.08 mm in the experiment with Escherichia coli [2], 19 mm in the experiment on Staphylococcus aureus [5] and 17.71 mm with Streptococcus pyogenes [6]. The MIC with Escherichia coli [3] worked out at 128 µg/mL (≈ 297 µM); against Staphylococcus aureus [4] it was 128 µg/mL (≈ 297 µM); against Streptococcus pyogenes [7], 64 µg/mL (≈ 149 µM); in the experiment on Salmonella typhimurium [8] it was 128 µg/mL (≈ 297 µM).
`CC(=O)N1N=C(N(C(C)=O)C2CCCC2)SC1c1cc2cccc(Cl)c2nc1Cl` (configuration not stated): the “inhibition zone (IZ)” value with Salmonella typhimurium [1] was found to be 15.17 mm; in the experiment on Escherichia coli [2], 18.18 mm; in the experiment on Staphylococcus aureus [5], 18.03 mm; in the experiment on Streptococcus pyogenes [6], 14.15 mm. The MIC stood at 128 µg/mL (≈ 284 µM) with Escherichia coli [3], 64 µg/mL (≈ 142 µM) against Staphylococcus aureus [4], 64 µg/mL (≈ 142 µM) in the experiment with Streptococcus pyogenes [7] and 128 µg/mL (≈ 284 µM) in the experiment with Salmonella typhimurium [8].
As to `NC(=S)N/N=C/c1cc2cccc(Cl)c2nc1Cl`, the “inhibition zone (IZ)” value is 16.66 mm with Salmonella typhimurium [1], 15.8 mm with Escherichia coli [2], 21.13 mm in the experiment with Staphylococcus aureus [5] and 19.58 mm in the experiment on Streptococcus pyogenes [6]. The MIC with Escherichia coli [3] was found to be 128 µg/mL (≈ 428 µM); against Staphylococcus aureus [4] it was 64 µg/mL (≈ 214 µM); against Streptococcus pyogenes [7] it was 64 µg/mL (≈ 214 µM); in the experiment on Salmonella typhimurium [8], 128 µg/mL (≈ 428 µM).
Consider `Cc1cccc2cc(/C=N/NC(=S)NC3CCCC3)c(Cl)nc12`, for which the “inhibition zone (IZ)” value in the experiment with Salmonella typhimurium [1] was 17.44 mm; in the experiment with Escherichia coli [2], 16.97 mm; in the experiment with Staphylococcus aureus [5], 20.04 mm; in the experiment with Streptococcus pyogenes [6], 18.71 mm. Besides, the minimal inhibitory concentration (MIC) against Escherichia coli [3], against Staphylococcus aureus [4], in the experiment with Streptococcus pyogenes [7] and against Salmonella typhimurium [8] was 256 µg/mL (≈ 738 µM) each time.
In the case of `Fc1ccc(F)c(NC(=S)N/N=C/c2cc3cccc(Cl)c3nc2Cl)c1`, the “inhibition zone (IZ)” value came to 14.92 mm in the experiment with Salmonella typhimurium [1], 13.75 mm with Escherichia coli [2], 12.15 mm with Staphylococcus aureus [5] and 15.92 mm with Streptococcus pyogenes [6]. Besides, the MIC with Escherichia coli [3] was 64 µg/mL (≈ 156 µM); in the experiment on Staphylococcus aureus [4], 64 µg/mL (≈ 156 µM); against Streptococcus pyogenes [7] it was 32 µg/mL (≈ 77.8 µM); in the experiment on Salmonella typhimurium [8], 64 µg/mL (≈ 156 µM).
For `S=C(N/N=C/c1cc2ccccc2nc1Cl)NC1CCCCC1`, the “inhibition zone (IZ)” value with Salmonella typhimurium [1] was found to be 15.93 mm; in the experiment on Escherichia coli [2] it was 17.68 mm; in the experiment on Staphylococcus aureus [5], 12.37 mm; with Streptococcus pyogenes [6] it was 12.38 mm. Besides, the MIC against Escherichia coli [3] came to 128 µg/mL (≈ 369 µM); against Staphylococcus aureus [4], 256 µg/mL (≈ 738 µM); against Streptococcus pyogenes [7], 256 µg/mL (≈ 738 µM); with Salmonella typhimurium [8] it was 128 µg/mL (≈ 369 µM).
